Experimental data as given in ChEMBL document CHEMBL1944580, “Synthesis of novel sulfonamide-1,2,4-triazoles, 1,3,4-thiadiazoles and 1,3,4-oxadiazoles, as potential antibacterial and antifungal agents. Biological evaluation and conformational analysis studies” (2012).
Converted amounts (≈) assume the structure as drawn.

Experiments:
[1] = test system: Staphylococcus aureus; assay: Antibacterial activity against Staphylococcus aureus ATCC 6538 after 24 hrs by micro dilution method; format: functional; settings: ATCC 6538, 24 h
Summary of the method: (§1)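 Microdilution MIC in 96-well plates. Bacterial suspensions adjusted in sterile saline to 1.0 × 10^5 CFU/ml, giving 1.0 × 10^4 cfu per well in LB broth. Compounds tested at up to 1 mg/ml. Plates incubated 24 h. MIC taken as the lowest concentration with no visible growth under a binocular microscope. OD at 655 nm was also read against a blank and the positive control. Streptomycin and ampicillin were the positive controls.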

[2] = test system: Bacillus cereus; assay: Antibacterial activity against Bacillus cereus clinical isolate after 24 hrs by micro dilution method; format: functional; summary of the method: as §1
[3] = test system: Micrococcus flavus; assay: Antibacterial activity against Micrococcus flavus ATCC 10240 after 24 hrs by micro dilution method; format: functional; settings: ATCC 10240, 24 h; summary of the method: as §1
[4] = test system: Listeria monocytogenes; assay: Antibacterial activity against Listeria monocytogenes NCTC 7973 after 24 hrs by micro dilution method; format: functional; settings: NCTC 7973, 24 h; summary of the method: as §1
[5] = test system: Pseudomonas aeruginosa; assay: Antibacterial activity against Pseudomonas aeruginosa ATCC 27853 after 24 hrs by micro dilution method; format: functional; settings: ATCC 27853, 24 h; summary of the method: as §1
[6] = test system: Enterobacter cloacae; assay: Antibacterial activity against Enterobacter cloacae human isolate after 24 hrs by micro dilution method; format: functional; summary of the method: as §1
[7] = test system: Salmonella typhimurium; assay: Antibacterial activity against Salmonella Typhimurium ATCC 13311 after 24 hrs by micro dilution method; format: functional, Salmonella enterica subsp. enterica serovar Typhimurium; settings: Salmonella enterica, ATCC 13311, 24 h; summary of the method: as §1
[8] = test system: Escherichia coli; assay: Antibacterial activity against Escherichia coli ATCC 35210 after 24 hrs by micro dilution method; format: functional; settings: ATCC 35210, 24 h; summary of the method: as §1
[9] = test system: Staphylococcus aureus; assay: Antibacterial activity against Staphylococcus aureus ATCC 6538 treated for 24 hrs followed by sub-cultivated for 72 hrs by micro dilution method; format: functional
Summary of the method: (§2)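 2 µl from each well was serially subcultured into 100 µl fresh broth per well and incubated a further 72 h. MBC is the lowest concentration with no visible growth, taken as 99.5% killing of the original inoculum. Streptomycin and ampicillin were the positive controls.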

[10] = test system: Bacillus cereus; assay: Antibacterial activity against Bacillus cereus clinical isolate treated for 24 hrs followed by sub-cultivated for 72 hrs by micro dilution method; format: functional; summary of the method: as §2
[11] = test system: Micrococcus flavus; assay: Antibacterial activity against Micrococcus flavus ATCC 10240 treated for 24 hrs followed by sub-cultivated for 72 hrs by micro dilution method; format: functional; summary of the method: as §2
[12] = test system: Listeria monocytogenes; assay: Antibacterial activity against Listeria monocytogenes NCTC 7973 treated for 24 hrs followed by sub-cultivated for 72 hrs by micro dilution method; format: functional; summary of the method: as §2
[13] = test system: Pseudomonas aeruginosa; assay: Antibacterial activity against Pseudomonas aeruginosa ATCC 27853 treated for 24 hrs followed by sub-cultivated for 72 hrs by micro dilution method; format: functional; summary of the method: as §2
[14] = test system: Enterobacter cloacae; assay: Antibacterial activity against Enterobacter cloacae human isolate treated for 24 hrs followed by sub-cultivated for 72 hrs by micro dilution method; format: functional; summary of the method: as §2
[15] = test system: Salmonella typhimurium; assay: Antibacterial activity against Salmonella Typhimurium ATCC 13311 treated for 24 hrs followed by sub-cultivated for 72 hrs by micro dilution method; format: functional, Salmonella enterica subsp. enterica serovar Typhimurium; settings: Salmonella enterica; summary of the method: as §2
[16] = test system: Escherichia coli; assay: Antibacterial activity against Escherichia coli ATCC 35210 treated for 24 hrs followed by sub-cultivated for 72 hrs by micro dilution method; format: functional; summary of the method: as §2
[17] = test system: Talaromyces funiculosus; assay: Antifungal activity against Penicillium funiculosum ATCC 36839 after 72 hrs by serial dilution method; format: functional; settings: ATCC 36839, 72 h
Summary of the method: (§3)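 Modified microdilution MIC. Spores were washed from malt agar cultures with sterile 0.85% saline containing 0.1% Tween 80 and adjusted to about 1.0 × 10^5 per 100 µl well in malt broth. Compounds were dissolved in DMSO (1 mg/ml). Plates incubated 72 h at 28 °C. MIC is the lowest concentration with no visible growth under a binocular microscope. Bifonazole and ketoconazole were the references.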

[18] = test system: Penicillium ochrochloron; assay: Antifungal activity against Penicillium ochrochloron ATCC 9112 after 72 hrs by serial dilution method; format: functional; settings: ATCC 9112, 72 h; summary of the method: as §3
[19] = test system: Trichoderma viride; assay: Antifungal activity against Trichoderma viride IAM 5061 after 72 hrs by serial dilution method; format: functional; settings: IAM 5061, 72 h; summary of the method: as §3
[20] = test system: Aspergillus fumigatus; assay: Antifungal activity against Aspergillus fumigatus human isolate after 72 hrs by serial dilution method; format: functional; summary of the method: as §3
[21] = test system: Aspergillus niger; assay: Antifungal activity against Aspergillus niger ATCC 6275 after 72 hrs by serial dilution method; format: functional; settings: ATCC 6275, 72 h; summary of the method: as §3
[22] = test system: Aspergillus flavus; assay: Antifungal activity against Aspergillus flavus ATCC 9643 after 72 hrs by serial dilution method; format: functional; settings: ATCC 9643, 72 h; summary of the method: as §3
[23] = test system: Aspergillus versicolor; assay: Antifungal activity against Aspergillus versicolor ATCC 11730 after 72 hrs by serial dilution method; format: functional; settings: ATCC 11730, 72 h; summary of the method: as §3
[24] = test system: Fulvia fulva; assay: Antifungal activity against Fulvia fulva after 72 hrs by serial dilution method; format: functional; summary of the method: as §3
[25] = test system: Talaromyces funiculosus; assay: Antifungal activity against Penicillium funiculosum ATCC 36839 treated for 72 hrs followed by sub-cultivated for 5 days by serial dilution method; format: functional
Summary of the method: (§4)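 MFC obtained after the 72 h, 28 °C malt-broth microdilution (spore inoculum about 1.0 × 10^5 per well, compounds from 1 mg/ml DMSO). 2 µl was serially subcultured into 100 µl broth per well and incubated a further 5 days at 28 °C. MFC is the lowest concentration with no visible growth, taken as 99.5% killing of the original inoculum.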

[26] = test system: Penicillium ochrochloron; assay: Antifungal activity against Penicillium ochrochloron ATCC 9112 treated for 72 hrs followed by sub-cultivated for 5 days by serial dilution method; format: functional; summary of the method: as §4
[27] = test system: Trichoderma viride; assay: Antifungal activity against Trichoderma viride IAM 5061 treated for 72 hrs followed by sub-cultivated for 5 days by serial dilution method; format: functional; summary of the method: as §4
[28] = test system: Aspergillus fumigatus; assay: Antifungal activity against Aspergillus fumigatus human isolate treated for 72 hrs followed by sub-cultivated for 5 days by serial dilution method; format: functional; summary of the method: as §4
[29] = test system: Aspergillus niger; assay: Antifungal activity against Aspergillus niger ATCC 6275 treated for 72 hrs followed by sub-cultivated for 5 days by serial dilution method; format: functional; summary of the method: as §4
[30] = test system: Aspergillus flavus; assay: Antifungal activity against Aspergillus flavus ATCC 9643 treated for 72 hrs followed by sub-cultivated for 5 days by serial dilution method; format: functional; summary of the method: as §4
[31] = test system: Aspergillus versicolor; assay: Antifungal activity against Aspergillus versicolor ATCC 11730 treated for 72 hrs followed by sub-cultivated for 5 days by serial dilution method; format: functional; summary of the method: as §4
[32] = test system: Fulvia fulva; assay: Antifungal activity against Fulvia fulva treated for 72 hrs followed by sub-cultivated for 5 days by serial dilution method; format: functional; summary of the method: as §4

| MIC [1] [µM] | MIC [2] [µM] | MIC [3] [µM] | MIC [4] [µM] | MIC [5] [µM] | MIC [6] [µM] | MIC [7] [µM] | MIC [8] [µM] | MIC [17] [µM] | MIC [18] [µM] | MIC [19] [µM] | MIC [20] [µM] | SMILES | MBC [9] [µM] | MBC [10] [µM] | MBC [11] [µM] | MBC [12] [µM] | MBC [13] [µM] | MBC [14] [µM] | MBC [15] [µM] | MBC [16] [µM] | other results |
| --- | --- | --- | --- | --- | --- | --- | --- | --- | --- | --- | --- | --- | --- | --- | --- | --- | --- | --- | --- | --- | --- |
| 270 (≈ 101 µg/mL) | 270 (≈ 101 µg/mL) | 270 (≈ 101 µg/mL) | 270 (≈ 101 µg/mL) | 540 (≈ 201 µg/mL) | 270 (≈ 101 µg/mL) | 270 (≈ 101 µg/mL) | 540 (≈ 201 µg/mL) | 140 (≈ 52.1 µg/mL) | 140 (≈ 52.1 µg/mL) | 70 (≈ 26.1 µg/mL) | 140 (≈ 52.1 µg/mL) | COc1cc(Cc2n[nH]c(=S)n2C)c(S(=O)(=O)N(C)C)cc1OC | 540 (≈ 201 µg/mL) | 540 (≈ 201 µg/mL) | 540 (≈ 201 µg/mL) | 270 (≈ 101 µg/mL) | 540 (≈ 201 µg/mL) | 270 (≈ 101 µg/mL) | 270 (≈ 101 µg/mL) | 540 (≈ 201 µg/mL) | MIC [21]: 70 µM (≈ 26.1 µg/mL); MIC [22]: 70 µM (≈ 26.1 µg/mL); MIC [23]: 140 µM (≈ 52.1 µg/mL); MIC [24]: 70 µM (≈ 26.1 µg/mL); MFC [25]: 270 µM (≈ 101 µg/mL); MFC [26]: 270 µM (≈ 101 µg/mL); MFC [27]: 140 µM (≈ 52.1 µg/mL); MFC [28]: 270 µM (≈ 101 µg/mL); MFC [29]: 140 µM (≈ 52.1 µg/mL); MFC [30]: 140 µM (≈ 52.1 µg/mL); MFC [31]: 270 µM (≈ 101 µg/mL); MFC [32]: 140 µM (≈ 52.1 µg/mL) |
| 260 (≈ 100 µg/mL) | 520 (≈ 201 µg/mL) | 260 (≈ 100 µg/mL) | 260 (≈ 100 µg/mL) | 260 (≈ 100 µg/mL) | 260 (≈ 100 µg/mL) | 260 (≈ 100 µg/mL) | 260 (≈ 100 µg/mL) | 130 (≈ 50.2 µg/mL) | 130 (≈ 50.2 µg/mL) | 70 (≈ 27.1 µg/mL) | 130 (≈ 50.2 µg/mL) | CCn1c(Cc2cc(OC)c(OC)cc2S(=O)(=O)N(C)C)n[nH]c1=S | 520 (≈ 201 µg/mL) | 520 (≈ 201 µg/mL) | 520 (≈ 201 µg/mL) | 520 (≈ 201 µg/mL) | 260 (≈ 100 µg/mL) | 520 (≈ 201 µg/mL) | 260 (≈ 100 µg/mL) | 520 (≈ 201 µg/mL) | MIC [21]: 70 µM (≈ 27.1 µg/mL); MIC [22]: 70 µM (≈ 27.1 µg/mL); MIC [23]: 130 µM (≈ 50.2 µg/mL); MIC [24]: 70 µM (≈ 27.1 µg/mL); MFC [25]: 260 µM (≈ 100 µg/mL); MFC [26]: 260 µM (≈ 100 µg/mL); MFC [27]: 130 µM (≈ 50.2 µg/mL); MFC [28]: 260 µM (≈ 100 µg/mL); MFC [29]: 130 µM (≈ 50.2 µg/mL); MFC [30]: 260 µM (≈ 100 µg/mL); MFC [31]: 260 µM (≈ 100 µg/mL); MFC [32]: 70 µM (≈ 27.1 µg/mL) |
